Data taken from ChEMBL document CHEMBL3414471 (J Med Chem, 2015).
Calls of active or inactive are those of the source. No cut-off for these calls is given here.

Experiments:
[1] = molecular target: T1, 5-hydroxytryptamine receptor 2B (Homo sapiens, UniProt P41595); experiment: Agonist activity at human 5-HT2B receptor expressed in HEK293 cells assessed as calcium flux by FLIPR assay; assay type: functional, cell-based
[2] = molecular target: T1, 5-hydroxytryptamine receptor 2B; experiment: Agonist activity at human 5-HT2B receptor expressed in HEK293 cells assessed as calcium flux by FLIPR assay relative to 5-HT; assay type: functional, cell-based
Procedure, shortened: (§1)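 Flp-In-293 cells stably expressing human 5-HT2A, 5-HT2B or 5-HT2C-INI; grown 24–48 h in DMEM/10% dialyzed FBS, plated on poly-L-Lys at 12000 cells/well in 1% dialyzed FBS for 24 h. Loaded 1 h at 37 °C with calcium dye in HBSS, 20 mM Hepes pH 7.40, 2.5 mM probenecid.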

[3] = system: Liver microsome; experiment: Metabolic stability in human liver microsomes; assay type: ADME
Procedure, shortened: (§2)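 Incubation with human or CD-1 mouse liver microsomes for 1 h; stability expressed as % parent compound remaining.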

[4] = molecular target: CYP3A (Homo sapiens, UniProt P08684+P20815+P24462+Q9HB55); experiment: Inhibition of human CYP3A using midazolam as substrate at 10 uM; assay type: ADME; conditions: probe midazolam
Procedure, shortened: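 Human liver microsomes, test compound at 10 µM, midazolam as CYP3A substrate; percent inhibition reported; run by a contract lab.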

[5] = molecular target: T2, 5-hydroxytryptamine receptor 2C (Homo sapiens) (UniProt P28335); experiment: Agonist activity at human 5-HT2C receptor expressed in HEK293 cells assessed as calcium flux by FLIPR assay relative to 5-HT; assay type: functional, cell-based; procedure, shortened: as §1
T2 sequence (whole entry): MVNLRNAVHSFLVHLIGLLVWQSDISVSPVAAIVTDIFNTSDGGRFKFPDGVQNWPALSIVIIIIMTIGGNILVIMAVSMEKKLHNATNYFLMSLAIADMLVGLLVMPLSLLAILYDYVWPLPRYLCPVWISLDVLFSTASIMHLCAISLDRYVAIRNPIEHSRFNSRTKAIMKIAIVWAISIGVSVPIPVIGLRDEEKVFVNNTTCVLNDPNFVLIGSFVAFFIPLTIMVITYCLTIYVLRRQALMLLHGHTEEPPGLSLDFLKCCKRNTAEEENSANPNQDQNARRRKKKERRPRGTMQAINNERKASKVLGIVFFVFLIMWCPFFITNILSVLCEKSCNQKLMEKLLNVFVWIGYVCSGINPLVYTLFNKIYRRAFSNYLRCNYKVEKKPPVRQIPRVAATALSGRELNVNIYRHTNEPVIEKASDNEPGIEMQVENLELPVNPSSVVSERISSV

[6] = Permeability from basolateral to apical side in human Caco2 cells at pH 7.4; assay type: ADME, cell-based; conditions: caco-2, pH 7.4
Procedure, shortened: (§3)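 Caco-2 monolayer permeability measured A–B and B–A in pH 7.4 buffer, reported as ×10−6 cm/s; A–B/B–A ratio derived from these.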

[7] = system: Salmonella typhimurium; experiment: Mutagenic activity in Salmonella typhimurium TA1537 at 10 to 100 uM by ames test; assay type: toxicity, organism-based; conditions: salmonella enterica subsp. enterica serovar typhimurium
Procedure, shortened: (§4)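 Ames fluctuation test in Salmonella strains TA98, TA100, TA1535 and TA1537, with and without S9, at 10, 50 and 100 µM; scored negative or positive.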

[8] = system: Salmonella typhimurium; experiment: Mutagenic activity in Salmonella typhimurium TA1537 at 10 to 100 uM by ames test in presence of S9 mixture; assay type: toxicity, organism-based; conditions: salmonella enterica subsp. enterica serovar typhimurium; procedure, shortened: as §4
[9] = Permeability from apical to basolateral side in human Caco2 cells at pH 7.4; assay type: ADME, cell-based; conditions: caco-2, pH 7.4; procedure, shortened: as §3
[10] = molecular target: T3, CYP2B6 (Homo sapiens, UniProt P20813); experiment: Inhibition of human CYP2B6 using bupropion as substrate at 10 uM; assay type: ADME; conditions: probe bupropion
T3 sequence (P20813 whole entry): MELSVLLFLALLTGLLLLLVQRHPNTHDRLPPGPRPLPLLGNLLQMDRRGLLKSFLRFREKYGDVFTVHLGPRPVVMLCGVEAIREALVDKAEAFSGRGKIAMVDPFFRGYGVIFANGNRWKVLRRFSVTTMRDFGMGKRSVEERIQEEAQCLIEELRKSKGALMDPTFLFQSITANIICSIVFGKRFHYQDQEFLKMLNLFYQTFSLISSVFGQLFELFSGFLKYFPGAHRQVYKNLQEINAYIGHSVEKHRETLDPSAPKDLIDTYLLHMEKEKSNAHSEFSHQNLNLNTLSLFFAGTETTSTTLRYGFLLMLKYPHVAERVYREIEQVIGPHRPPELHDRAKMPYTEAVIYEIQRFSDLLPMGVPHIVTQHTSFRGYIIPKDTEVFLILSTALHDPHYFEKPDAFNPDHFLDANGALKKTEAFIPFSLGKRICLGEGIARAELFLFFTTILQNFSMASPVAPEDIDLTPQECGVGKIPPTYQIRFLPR

[11] = Drug uptake in CD1 mouse brain at 10 mg/kg, ip after 2 hrs; assay type: ADME, organism-based; parameters: dose 10 mg/kg, route intraperitoneal; conditions: read-out: Drug uptake
Procedure, shortened: (§5)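 CD1 mice received a single 10 mg/kg ip dose formulated in pure water. Brain (ng/g) and plasma (ng/mL) levels were measured at 0.5 and 2 h. Brain/plasma ratio assumed a brain tissue density of 1 g/mL.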

[12] = system: Salmonella typhimurium; experiment: Mutagenic activity in Salmonella typhimurium TA1535 at 10 to 100 uM by ames test in presence of S9 mixture; assay type: toxicity, organism-based; conditions: salmonella enterica subsp. enterica serovar typhimurium; procedure, shortened: as §4
[13] = Plasma concentration in CD1 mouse at 10 mg/kg, ip after 0.5 hrs; assay type: ADME, organism-based; parameters: dose 10 mg/kg, route intraperitoneal; procedure, shortened: as §5
[14] = molecular target: CYP2C9 (Homo sapiens, UniProt P11712); experiment: Inhibition of human CYP2C9 using diclofenac as substrate at 10 uM; assay type: ADME; conditions: probe diclofenac
[15] = system: Salmonella typhimurium; experiment: Mutagenic activity in Salmonella typhimurium TA1535 at 10 to 100 uM by ames test; assay type: toxicity, organism-based; conditions: salmonella enterica subsp. enterica serovar typhimurium; procedure, shortened: as §4
[16] = system: Nucleic Acid; experiment: Ratio of drug uptake from brain to plasma in CD1 mouse at 10 mg/kg, ip after 0.5 hrs; assay type: ADME, organism-based; parameters: dose 10 mg/kg, route intraperitoneal
[17] = system: Salmonella typhimurium; experiment: Mutagenic activity in Salmonella typhimurium TA98 at 10 to 100 uM by ames test; assay type: toxicity, organism-based; conditions: salmonella enterica subsp. enterica serovar typhimurium; procedure, shortened: as §4
[18] = Efflux ratio of permeability from apical to basolateral side over basolateral to apical side in human Caco2 cells at pH 7.4; assay type: ADME, cell-based; conditions: caco-2, pH 7.4
[19] = system: Mus musculus; experiment: Antipsychotic activity in C57BL/6J mouse assessed as reduction of amphetamine-induced locomotor activity administered ip 15 mins prior to amphetamine challenge measured for 105 mins by open field test relative to vehicle-treated control; assay type: functional, organism-based
[20] = system: Liver; experiment: Metabolic stability in mouse liver microsomes; assay type: ADME; procedure, shortened: as §2
[21] = system: Salmonella typhimurium; experiment: Mutagenic activity in Salmonella typhimurium TA100 at 10 to 100 uM by ames test in presence of S9 mixture; assay type: toxicity, organism-based; conditions: salmonella enterica subsp. enterica serovar typhimurium; procedure, shortened: as §4
[22] = molecular target: 5-hydroxytryptamine receptor 2A (Homo sapiens, UniProt P28223); experiment: Agonist activity at human 5-HT2A receptor expressed in HEK293 cells assessed as calcium flux at 10 uM by FLIPR assay; assay type: functional, cell-based
Procedure, shortened: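 Flp-In-293 cells stably expressing human 5-HT2A, 5-HT2B or 5-HT2C-INI, grown in DMEM with 10% dialyzed FBS, then plated for 24 h in 1% dialyzed FBS. Cells were loaded 1 h at 37 °C with calcium dye in Hepes-buffered HBSS, pH 7.40, containing 2.5 mM probenecid. FLIPR read 10 s baseline, then 120 s after drug addition.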

[23] = system: Salmonella typhimurium; experiment: Mutagenic activity in Salmonella typhimurium TA98 at 10 to 100 uM by ames test in presence of S9 mixture; assay type: toxicity, organism-based; conditions: salmonella enterica subsp. enterica serovar typhimurium; procedure, shortened: as §4
[24] = molecular target: Voltage-gated inwardly rectifying potassium channel KCNH2 (Homo sapiens, UniProt Q12809); experiment: Inhibition of human ERG channel expressed in CHO cells by patch clamp method; assay type: cell-based
[25] = system: Nucleic Acid; experiment: Ratio of drug uptake from brain to plasma in CD1 mouse at 10 mg/kg, ip after 2 hrs; assay type: ADME, organism-based; parameters: dose 10 mg/kg, route intraperitoneal
[26] = molecular target: T4, 5-hydroxytryptamine receptor 2C (Homo sapiens, UniProt P28335); experiment: Agonist activity at human 5-HT2C receptor expressed in HEK293 cells assessed as calcium flux by FLIPR assay; assay type: functional, cell-based
T4 sequence (P28335 whole entry): T2 sequence (whole entry)

[27] = molecular target: CYP2C19 (Homo sapiens, UniProt P33261); experiment: Inhibition of human CYP2C19 using omeprazole as substrate at 10 uM; assay type: ADME; conditions: probe omeprazole
[28] = Plasma protein binding in human at 10 uM; assay type: ADME, cell-free
Procedure, shortened: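 Human plasma protein binding determined at 10 µM compound, expressed as % bound.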

[29] = Drug uptake in CD1 mouse brain at 10 mg/kg, ip after 0.5 hrs; assay type: ADME, organism-based; parameters: dose 10 mg/kg, route intraperitoneal; conditions: read-out: Drug uptake; procedure, shortened: as §5
[30] = Plasma concentration in CD1 mouse at 10 mg/kg, ip after 2 hrs; assay type: ADME, organism-based; parameters: dose 10 mg/kg, route intraperitoneal; procedure, shortened: as §5
[31] = molecular target: CYP2D6 (Homo sapiens, UniProt P10635); experiment: Inhibition of human CYP2D6 using dextromethorphan as substrate at 10 uM; assay type: ADME; conditions: probe dextromethorphan
[32] = system: Salmonella typhimurium; experiment: Mutagenic activity in Salmonella typhimurium TA100 at 10 to 100 uM by ames test; assay type: toxicity, organism-based; conditions: salmonella enterica subsp. enterica serovar typhimurium; procedure, shortened: as §4

T1 sequence (P41595 whole entry): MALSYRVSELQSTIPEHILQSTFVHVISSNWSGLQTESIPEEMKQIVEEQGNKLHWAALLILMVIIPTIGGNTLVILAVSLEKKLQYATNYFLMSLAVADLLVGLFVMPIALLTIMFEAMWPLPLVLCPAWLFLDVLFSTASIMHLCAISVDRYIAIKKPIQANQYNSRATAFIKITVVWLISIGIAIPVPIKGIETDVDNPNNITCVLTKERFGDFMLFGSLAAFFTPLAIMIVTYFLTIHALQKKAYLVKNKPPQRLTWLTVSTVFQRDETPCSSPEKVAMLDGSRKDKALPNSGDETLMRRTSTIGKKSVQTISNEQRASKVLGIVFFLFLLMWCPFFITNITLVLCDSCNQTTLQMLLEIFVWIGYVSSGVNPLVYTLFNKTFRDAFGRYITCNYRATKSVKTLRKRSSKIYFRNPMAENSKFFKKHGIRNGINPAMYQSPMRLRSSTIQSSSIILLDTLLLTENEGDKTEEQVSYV
Voltage-gated inwardly rectifying potassium channel KCNH2, sequence (Q12809 whole entry): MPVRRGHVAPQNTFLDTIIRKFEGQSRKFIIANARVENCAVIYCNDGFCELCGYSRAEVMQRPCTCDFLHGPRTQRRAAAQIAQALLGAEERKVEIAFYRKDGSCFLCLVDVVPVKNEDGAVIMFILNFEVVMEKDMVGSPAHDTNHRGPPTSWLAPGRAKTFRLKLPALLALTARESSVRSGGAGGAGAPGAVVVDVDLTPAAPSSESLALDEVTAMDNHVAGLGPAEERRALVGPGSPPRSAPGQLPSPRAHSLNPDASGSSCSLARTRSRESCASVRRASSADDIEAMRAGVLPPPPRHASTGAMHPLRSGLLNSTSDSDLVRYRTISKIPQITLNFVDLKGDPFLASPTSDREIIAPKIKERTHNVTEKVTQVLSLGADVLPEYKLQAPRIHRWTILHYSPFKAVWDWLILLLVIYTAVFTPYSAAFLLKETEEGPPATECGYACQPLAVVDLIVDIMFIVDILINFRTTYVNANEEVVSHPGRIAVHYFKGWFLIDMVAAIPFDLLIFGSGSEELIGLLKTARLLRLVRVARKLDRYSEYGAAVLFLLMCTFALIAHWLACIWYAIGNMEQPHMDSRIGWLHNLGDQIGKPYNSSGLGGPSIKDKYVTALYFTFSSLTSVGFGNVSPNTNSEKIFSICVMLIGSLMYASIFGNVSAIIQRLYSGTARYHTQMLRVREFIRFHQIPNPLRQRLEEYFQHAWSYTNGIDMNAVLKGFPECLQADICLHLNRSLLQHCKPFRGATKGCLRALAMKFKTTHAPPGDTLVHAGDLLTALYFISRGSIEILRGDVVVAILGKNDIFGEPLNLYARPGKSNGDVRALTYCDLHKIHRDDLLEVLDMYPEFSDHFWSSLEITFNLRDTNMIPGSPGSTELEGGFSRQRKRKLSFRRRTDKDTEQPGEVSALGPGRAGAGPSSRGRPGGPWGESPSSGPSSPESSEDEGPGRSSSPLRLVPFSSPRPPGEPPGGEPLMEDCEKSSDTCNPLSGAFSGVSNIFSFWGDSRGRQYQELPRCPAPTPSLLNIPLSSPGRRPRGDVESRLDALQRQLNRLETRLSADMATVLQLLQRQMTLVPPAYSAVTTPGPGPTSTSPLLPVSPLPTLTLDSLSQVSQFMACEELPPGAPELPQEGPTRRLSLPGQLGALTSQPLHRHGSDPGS
CYP2D6, sequence (P10635 whole entry): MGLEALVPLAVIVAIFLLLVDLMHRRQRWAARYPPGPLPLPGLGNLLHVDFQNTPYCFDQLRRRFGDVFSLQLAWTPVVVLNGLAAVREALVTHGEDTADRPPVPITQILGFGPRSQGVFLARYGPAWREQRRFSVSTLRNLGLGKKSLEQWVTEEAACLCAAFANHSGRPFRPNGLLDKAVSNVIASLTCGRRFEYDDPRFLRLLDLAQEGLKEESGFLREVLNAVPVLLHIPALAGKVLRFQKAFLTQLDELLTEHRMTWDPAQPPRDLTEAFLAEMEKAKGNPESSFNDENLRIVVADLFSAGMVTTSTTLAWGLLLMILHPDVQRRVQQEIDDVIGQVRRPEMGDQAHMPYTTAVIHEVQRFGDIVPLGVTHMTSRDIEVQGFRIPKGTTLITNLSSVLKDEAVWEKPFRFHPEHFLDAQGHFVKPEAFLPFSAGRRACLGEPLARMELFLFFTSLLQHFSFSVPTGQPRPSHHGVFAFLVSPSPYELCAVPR
CYP2C19, sequence (P33261 whole entry): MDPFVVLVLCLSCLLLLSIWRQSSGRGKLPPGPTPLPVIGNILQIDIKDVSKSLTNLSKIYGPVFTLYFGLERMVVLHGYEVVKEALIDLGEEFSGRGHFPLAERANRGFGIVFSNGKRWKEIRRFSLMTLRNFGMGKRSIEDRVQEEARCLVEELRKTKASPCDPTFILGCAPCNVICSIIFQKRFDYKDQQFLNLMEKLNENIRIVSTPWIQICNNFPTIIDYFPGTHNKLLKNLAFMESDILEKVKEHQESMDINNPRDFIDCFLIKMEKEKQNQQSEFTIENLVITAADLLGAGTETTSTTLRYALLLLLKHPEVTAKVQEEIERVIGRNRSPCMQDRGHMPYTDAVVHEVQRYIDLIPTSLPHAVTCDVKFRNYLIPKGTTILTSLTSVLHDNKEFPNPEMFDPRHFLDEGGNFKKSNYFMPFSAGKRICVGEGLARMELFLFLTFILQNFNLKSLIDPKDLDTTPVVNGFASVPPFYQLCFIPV
CYP2C9, sequence (P11712 whole entry): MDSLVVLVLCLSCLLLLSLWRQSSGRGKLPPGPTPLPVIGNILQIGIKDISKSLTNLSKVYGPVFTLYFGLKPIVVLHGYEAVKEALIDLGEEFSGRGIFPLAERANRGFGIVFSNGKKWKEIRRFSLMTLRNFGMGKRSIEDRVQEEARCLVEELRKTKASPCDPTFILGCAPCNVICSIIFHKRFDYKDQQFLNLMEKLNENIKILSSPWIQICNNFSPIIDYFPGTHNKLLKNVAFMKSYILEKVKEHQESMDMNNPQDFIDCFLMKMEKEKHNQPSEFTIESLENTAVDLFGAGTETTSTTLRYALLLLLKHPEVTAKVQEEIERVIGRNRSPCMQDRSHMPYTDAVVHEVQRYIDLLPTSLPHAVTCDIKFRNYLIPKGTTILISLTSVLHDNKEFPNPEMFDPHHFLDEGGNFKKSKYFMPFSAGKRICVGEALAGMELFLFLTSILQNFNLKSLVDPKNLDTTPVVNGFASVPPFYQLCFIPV
5-hydroxytryptamine receptor 2A, sequence (P28223 whole entry): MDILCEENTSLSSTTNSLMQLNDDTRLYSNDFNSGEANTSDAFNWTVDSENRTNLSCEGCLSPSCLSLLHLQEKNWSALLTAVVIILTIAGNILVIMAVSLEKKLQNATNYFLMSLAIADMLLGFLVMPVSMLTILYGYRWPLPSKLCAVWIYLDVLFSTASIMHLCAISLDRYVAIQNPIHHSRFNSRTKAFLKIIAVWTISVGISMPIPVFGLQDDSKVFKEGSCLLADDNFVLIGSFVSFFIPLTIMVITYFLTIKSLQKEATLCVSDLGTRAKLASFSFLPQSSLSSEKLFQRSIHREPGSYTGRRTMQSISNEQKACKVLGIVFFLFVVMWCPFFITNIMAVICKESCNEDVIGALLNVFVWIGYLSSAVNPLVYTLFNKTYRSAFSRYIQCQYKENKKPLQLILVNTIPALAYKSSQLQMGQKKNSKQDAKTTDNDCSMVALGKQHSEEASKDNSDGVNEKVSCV

C=C(F)COc1ccc(Cl)cc1[C@H]1C[C@@H]1CN.Cl showed an EC50 [1] of 1.69 µM, an Emax [2] of 27% and a Stability [3] of 80%. The inhibition at 10 µM [4] was 27%, the Emax [5] was 81% and the permeability [6] was 10.8 ×10⁻⁶ cm/s. For the same compound, the Activity [7] was “Non-toxic”, the Activity [8] was “Non-toxic” and the permeability [9] was 38.3 ×10⁻⁶ cm/s. For the same compound, the inhibition at 10 µM [10] was 77%, the concentration at 2 h [11] was 14700 ng/g and the Activity [12] was “Non-toxic”. For the same compound, the concentration at 0.5 h [13] was 1440 ng/mL, the inhibition at 10 µM [14] was 51% and the Activity [15] was “Non-toxic”. The BPR [16] was 12.1, the Activity [17] was “Non-toxic” and the Ratio [18] was 3.5. The Activity [19] was “Dose-dependent effect”, the Stability [20] was 62% and the Activity [21] was “Non-toxic”. For the same compound, the Activity [22] was “inactive”, the Activity [23] was “Non-toxic” and the IC50 [24] was 3.98 µM. For the same compound, the BPR [25] was 16.2, the EC50 [26] was 0.133 µM and the inhibition at 10 µM [27] was 33%. For the same compound, the PPB [28] was 68%, the concentration at 0.5 h [29] was 17500 ng/g and the concentration at 2 h [30] was 903 ng/mL. For the same compound, the inhibition at 10 µM [31] was 80% and the Activity [32] was “Non-toxic”.
